We go through two compounds from ChEMBL document CHEMBL4330057, “Second generation of diazachrysenes: Protection of Ebola virus infected mice and mechanism of action” (Eur J Med Chem, 2019).

Data set [1] concerns Ebolavirus. In words: Antiviral activity against Ebolavirus. In kind it is functional, organism-based. The following applies: Orthoebolavirus.
A short description of data set [2]: Cytotoxicity against human HeLa cells after 2 hrs by high content imaging analysis. In kind it is cell-based.
Data set [3] in a line: Binding affinity to AGP (unknown origin) at compound to protein molar ratio of 1:20 after 10 mins by fluorescence spectral analysis. It is filed as ADME. The following applies: human, isolated protein. In outline: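 Protein fluorescence spectra recorded while compound was added in increasing amounts. Stern-Volmer binding constant (KSV) derived from the fluorescence change.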

Data set [4] can be described thus: Toxicity in 6 hrs post fertilized zebrafish embryo assessed as mortality up to 120 hrs post fertilization. Also noted: species or system Danio rerio. The following applies: in vivo.
The nature of data set [5]: Toxicity in 6 hrs post fertilized zebrafish embryo assessed as lethal effect on egg coagulation up to 50 uM up to 120 hrs post fertilization by inverted microscopic method. Details: species or system Danio rerio. The conditions noted are these: in vivo.
Data set [6] in a line: Toxicity in 6 hrs post fertilized zebrafish embryo assessed as lethal effect on somite formation up to 50 uM up to 120 hrs post fertilization by inverted microscopic method. Also noted: species or system Danio rerio. The conditions noted are these: in vivo.
A short description of data set [7]: Toxicity in 6 hrs post fertilized zebrafish embryo assessed as teratogenic effect by measuring malformation of eyes up to 50 uM up to 120 hrs post fertilization by inverted microscopic method. Also noted: species or system Danio rerio. The following applies: in vivo.
Data set [8] in a line: Toxicity in 6 hrs post fertilized zebrafish embryo assessed as teratogenic effect by measuring malformation of sacculi/otoliths up to 50 uM up to 120 hrs post fertilization by inverted microscopic method. Details: species or system Danio rerio. The following applies: in vivo.
Data set [9] can be described thus: Toxicity in 6 hrs post fertilized zebrafish embryo assessed as teratogenic effect by measuring malformation of notochord up to 50 uM up to 120 hrs post fertilization by inverted microscopic method. In kind it is tissue-based, Danio rerio. The following applies: in vivo.
Data set [10] in a line: Toxicity in 6 hrs post fertilized zebrafish embryo assessed as teratogenic effect by measuring yolk edema up to 50 uM up to 120 hrs post fertilization by inverted microscopic method. Also noted: species or system Danio rerio. The following applies: in vivo.
A short description of data set [11]: Toxicity in 6 hrs post fertilized zebrafish embryo assessed as teratogenic effect by measuring yolk absorption up to 50 uM up to 120 hrs post fertilization by inverted microscopic method. Details: species or system Danio rerio. The conditions noted are these: in vivo.
Data set [12] can be described thus: Toxicity in 6 hrs post fertilized zebrafish embryo assessed as teratogenic effect by measuring growth retardation up to 50 uM up to 120 hrs post fertilization by inverted microscopic method. Also noted: species or system Danio rerio. The following applies: in vivo.
Data set [13] in a line: Hepatotoxicity in 6 hrs post fertilized transgenic l-fabp:EGFP zebrafish embryo assessed as change in liver area index up to 40 uM up to 120 hrs post fertilization by fluorescence assay. In kind it is toxicity, Danio rerio. The conditions noted are these: in vivo. In outline: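 Tg(l-fabp:EGFP) zebrafish embryos exposed from 6 hpf. At 120 hpf, liver area index (liver area/lateral body area) and liver fluorescence assessed by in vivo imaging.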

Data set [14] is described as follows: Myelotoxicity in 6 hrs post fertilized transgenic mpx:GFP zebrafish embryo assessed as reduction in neutrophil occurrence up to 20 uM measured at 72 hrs hrs post fertilization by fluorescence assay. Also noted: species or system Danio rerio. In outline:
(§1)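 Tg(mpx:GFP) zebrafish embryos with GFP-labelled neutrophils were treated with compound. At 72 hpf, neutrophil fluorescence of the whole embryo and neutrophil occurrence were assessed.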

The nature of data set [15]: Selectivity index, ratio of LC50 for toxicity in transgenic zebrafish embryo assessed as mortality to EC50 for Ebolavirus H. sapiens-wt/1995/Kikwit-9510621. The following applies: read-out: Selectivity Index.
A short description of data set [16]: Drug uptake in C57Bl/6 mouse serum at 10 mg/kg/day, ip qd for 7 days measured on day 5 at 15 to 180 mins post dose by UHPLC/MS analysis. The conditions noted are these: in vivo, read-out: Drug uptake. It is filed as ADME, organism-based.
Data set [17] deals with Ebolavirus. In words: Antiviral activity against Ebolavirus H. sapiens-wt/1995/Kikwit-9510621 infected in human HeLa cells assessed as inhibition of viral infection at 2 uM treated simultaneously with viral infection and measured after 24 hrs by EboV GP immunostaining based high content imaging analysis. It is filed as functional, organism-based.
Data set [18] deals with Ebolavirus. In words: Antiviral activity against Ebolavirus H. sapiens-wt/1995/Kikwit-9510621 infected in human HeLa cells assessed as inhibition of viral infection at 2 uM pretreated for 2 hrs followed by viral infection and measured after 24 hrs by EboV GP immunostaining based high content imaging analysis. In kind it is functional, organism-based.
The subject of data set [19] is HeLa. Briefly: Inhibition of lysosome fusion with autophagosome in human HeLa cells harboring GFP-LC3 assessed as increase in GFP-LC3-2 clustering up to 50 uM after 6 hrs by Western blot analysis. It is filed as functional, cell-based. In outline:
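HeLa cells were exposed to compound for 6 h, then lysed and analysed by Western blot.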

Data set [20] in a line: Solubility of the compound in pH 7.4 buffer by laser nephelometric method. In kind it is physicochemical. An outline of the steps: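 Solubility at pH 7.4 was measured by laser nephelometry (light scattering), in triplicate.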
The target in data set [21] is Cytochrome P450 3A4 (Homo sapiens, UniProt P08684). In words: Inhibition of CYP3A4 (unknown origin) using dibenzylfluorescein as substrate. It is filed as ADME. An outline of the steps:
(§2)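 CYP IC50 was taken from the net fluorescent signal after incubation at 37 °C for a set time with active cytochrome P450 enzyme and a fluorescent probe substrate.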

The target of data set [22] is Cytochrome P450 2D6 (Homo sapiens, UniProt P10635). In words: Inhibition of CYP2D6 (unknown origin) using 3-(2-(N, N-Diethyl-N-methylamino)ethyl)-7-Methoxy-4-Methylcoumarin as substrate. In kind it is ADME. The following applies: read-out: INH. In outline: as §2
Chain of Cytochrome P450 2D6 (P10635 whole entry): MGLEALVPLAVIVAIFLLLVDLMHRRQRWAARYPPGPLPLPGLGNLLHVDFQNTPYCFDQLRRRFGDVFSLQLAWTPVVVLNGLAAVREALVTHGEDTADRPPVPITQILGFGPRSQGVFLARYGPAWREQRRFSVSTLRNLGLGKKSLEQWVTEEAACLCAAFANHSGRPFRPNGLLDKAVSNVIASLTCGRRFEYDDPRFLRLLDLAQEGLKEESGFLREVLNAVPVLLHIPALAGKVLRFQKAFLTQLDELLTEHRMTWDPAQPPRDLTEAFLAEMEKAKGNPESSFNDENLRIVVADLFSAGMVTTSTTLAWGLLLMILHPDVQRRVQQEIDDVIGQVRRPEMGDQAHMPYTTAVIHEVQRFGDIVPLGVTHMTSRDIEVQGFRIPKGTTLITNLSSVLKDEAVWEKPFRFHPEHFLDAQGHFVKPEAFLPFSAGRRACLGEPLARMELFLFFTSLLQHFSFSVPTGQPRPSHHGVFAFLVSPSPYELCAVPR
The nature of data set [23]: Clearance in mouse liver microsomes after 1 hr. It is filed as ADME, Microsome. The conditions noted are these: read-out: CLH. In outline:
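Substrate depletion with mouse or human liver microsomes, 1 h at 37 °C. Clearance (μL/min/mg) and half-life derived.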
For orientation: Liver microsomes are vesicles of endoplasmic reticulum, rich in cytochrome P450 enzymes.

Data set [24] can be described thus: Apparent permeability from basolateral to apical side in MDCK cells. In kind it is ADME, cell-based, Canis lupus familiaris. The following applies: dog. An outline of the steps: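 Apparent permeability measured in MDCK cell monolayers, apical→basolateral and basolateral→apical directions, three biological replicates.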
Data set [25] in a line: Drug metabolism in C57Bl/6 mouse assessed as dehydrogenation metabolite formation at 20 mg/kg/day, ip qd for 7 days measured at 24 hrs post last dose by UHPLC/MS analysis. In kind it is ADME, organism-based. The conditions noted are these: in vivo. In outline: (§3)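 Serum from two mice dosed 20 mg/kg/day i.p. taken 24 h after the last dose. Compound quantified by UHPLC/MS and screened for M+2, M+16, M-2 and M+32 products or combinations.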

Data set [26] can be described thus: Drug metabolism in C57Bl/6 mouse assessed as bis-oxygenation metabolite formation at 20 mg/kg/day, ip qd for 7 days measured at 24 hrs post last dose by UHPLC/MS analysis. It is filed as ADME, organism-based. The following applies: in vivo. In outline:
as §3

Data set [27] in a line: Myelotoxicity in 6 hrs post fertilized transgenic mpx:GFP zebrafish embryo assessed as reduction in neutrophil occurrence up to 40 uM measured at 72 hrs hrs post fertilization by fluorescence assay. Details: species or system Danio rerio. In outline: as §1
Data set [28] concerns Zaire ebolavirus. Briefly: Antiviral activity against Ebolavirus Mayinga infected in ip dosed Balb/c mouse assessed as protection against viral infection administered 2 hrs prior to viral infection daily for 6 days and measured for 14 days. The following applies: 1976. It is filed as functional, organism-based.
Data set [29] can be described thus: Toxicity in Balb/c mouse infected with Ebolavirus Mayinga assessed as weight loss at 1 to 10 mg/kg, ip administered 2 hrs prior to viral infection daily for 6 days and measured for 14 days. It is filed as organism-based. The following applies: in vivo, 336 h.
Data set [30] concerns HeLa. Briefly: Induction of lysosome suppression in human HeLa cells assessed as vesicular compartment expansion pretreated for 2 hrs by uranyl acetate staining based transmission electron microscopic method. It is filed as functional, subcellular. In outline: (§4)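 HeLa cells mock-treated or treated 2 h with compound, then left uninfected or infected with rVSV-EBOV-GP-GFP for 2 h or 6 h. Processed for transmission electron microscopy to examine vesicular compartments.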

The subject of data set [31] is HeLa. Briefly: Induction of lysosome suppression in human HeLa cells assessed as vesicular compartment expansion pretreated for 2 hrs followed by VSV pseudotyped EBOV-GP-GFP infection for 2 to 6 hrs by uranyl acetate staining based transmission electron microscopic method. It is filed as functional, subcellular. An outline of the steps:
as §4

pEC50, pIC50: −log10 of the molar value. Calls of active or inactive are those of the source. No cut-off for these calls is given here.

The term pEC50 denotes the negative decadic logarithm of the EC50, by convention in mol/L. A lower pEC50 goes with a large EC50. The term CC50 denotes the concentration giving 50% cytotoxicity. The low end stands for greater toxicity to the cells, the high end for lower toxicity to the cells. In general, LC50 refers to the concentration lethal to half of the exposed cells or organisms. The kinetic solubility is the concentration staying in solution when a stock, usually in DMSO, is diluted into the medium. As a reminder, the Papp B→A is the apparent permeability from the basolateral to the apical side of a cell layer.

Chain of Cytochrome P450 3A4 (P08684 whole entry): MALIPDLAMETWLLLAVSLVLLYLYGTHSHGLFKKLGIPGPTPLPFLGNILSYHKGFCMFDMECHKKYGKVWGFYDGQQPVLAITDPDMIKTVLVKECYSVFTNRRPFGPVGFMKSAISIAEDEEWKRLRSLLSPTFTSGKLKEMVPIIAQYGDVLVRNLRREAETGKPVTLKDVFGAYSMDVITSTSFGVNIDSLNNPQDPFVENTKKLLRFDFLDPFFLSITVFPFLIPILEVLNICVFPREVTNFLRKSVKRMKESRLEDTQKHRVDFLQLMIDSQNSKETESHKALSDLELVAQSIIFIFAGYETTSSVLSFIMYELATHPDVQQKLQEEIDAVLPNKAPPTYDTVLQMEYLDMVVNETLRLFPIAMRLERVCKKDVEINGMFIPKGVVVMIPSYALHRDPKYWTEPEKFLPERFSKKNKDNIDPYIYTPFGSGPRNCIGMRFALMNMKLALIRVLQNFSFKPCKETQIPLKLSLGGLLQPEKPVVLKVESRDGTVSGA

As to `Cl.Cl.Cl.Cl.c1cc(NCCN2CCOCC2)c2ccc3c(ccc4c(NCCN5CCOCC5)ccnc43)c2n1`, the negative-log EC50 (pEC50) in data set [1] is 6.15. In [2], this compound showed a CC50 at 2 h above 20 µM. The KSV in data set [3] was 8.12 ×10⁴ /M. Further, the Activity result in data set [4] is reported as “Dose-dependent effect”; in [5], “Non-Toxic”; in [6], “Non-Toxic”; in data set [7], “Non-Toxic”; in data set [8], “Non-Toxic”; in data set [9] it was “Non-Toxic”. In addition, the Activity entry in data set [10], in data set [11], in [12], in [13] and in [14] was “Non-Toxic” throughout. The LC50 in data set [4] worked out at 72.1 µM. The selectivity ratio in data set [15] is 70 to 100. In data set [16], the concentration lay within 460 to 1030 nM. The outcome in data set [17] and in [18] was Active. The inhibition entry in data set [19] was “Active”.

Regarding `Cl.Cl.Cl.Cl.c1cc(NCCCCN2CCOCC2)c2ccc3c(ccc4c(NCCN5CCOCC5)ccnc43)c2n1`, it took 8 µM to reach half-maximal cytotoxicity in data set [2] (CC50 at 2 h). The same compound showed a kinetic solubility in data set [20] above 50 µg/mL. In data set [21], the INH was above 10 µM. For the same compound, the pIC50 in data set [22] is below 5.00. Besides, the microsomal CLint in [23] was found to be 22.3 µL/min/mg. Besides, the Papp B→A in data set [24] fell in the range of 43.2 to 67.3 ×10⁻⁶ cm/s. Also, in data set [3], the KSV was 6.12 ×10⁴ /M. Further, the Drug metabolism entry in data set [25] and in data set [26] was “Metabolite_Notdetected” throughout. Further, the Activity result in data set [4] is recorded as “Dose-dependent effect”; in [5], “Non-Toxic”; in [6], “Non-Toxic”; in [7], “Non-Toxic”; in data set [8] it was “Non-Toxic”; in data set [9] it was “Non-Toxic”. Moreover, the Activity entry in [10] is “Non-Toxic”; in data set [11] it was “Non-Toxic”; in data set [12] it was “Non-Toxic”; in [27] it was “Non-Toxic”; in [28] it was “Dose-dependent effect”; in data set [29], “Non-Toxic”. The LC50 in data set [4] turned out to be 18.9 µM. Moreover, in data set [15], the selectivity ratio lay within 70 to 100. The outcome in data set [17], in data set [18], in data set [30] and in [31] was Active. The inhibition entry in data set [19] was “Active”.
